Converted amounts (≈) assume the structure as drawn.
Experiments:
Type in all cases: functional
Conditions in all cases: Canis lupus familiaris, read-out: ID50 (the source's name)
MDCK [1] = assay: Antiviral activity against influenza A virus (Mississippi) in Madin Darby canine kidney (MDCK) cell culture
Procedure, shortened: (§1)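 Confluent MDCK monolayers were given compound in serial 2-fold dilutions, then infected with 100 TCID50 of virus and incubated at 35 °C for 48 h. Cells were fixed, stained and scored microscopically for cytopathic effect. The dose giving 50% inhibition of CPE was read when infected controls just reached 100% CPE, in ng/mL, as the mean ± SD of at least three determinations.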

MDCK [2] = assay: Antiviral activity against influenza A virus (NY/83/5) in Madin Darby canine kidney (MDCK) cell culture; procedure, shortened: as §1
MDCK [3] = assay: Antiviral activity against influenza A virus (Taiwan) in Madin Darby canine kidney (MDCK) cell culture; procedure, shortened: as §1

Row | SMILES | IC50 (MDCK [1]) [µg/mL] | IC50 (MDCK [2]) [µg/mL] | IC50 (MDCK [3]) [µg/mL]
1 | CC(N)C12CC3CC(CC(C3)C1O)C2 (stereo not given) | 0.15 (≈ 0.768 µM) | 0.101 (≈ 0.517 µM) | 0.16 (≈ 0.819 µM)
2 | CC(N)C12CC3CC(C1)C(O)C(C3)C2 (stereo not given) | 3.4 (≈ 17.4 µM) | 0.804 (≈ 4.12 µM) | 1.5 (≈ 7.68 µM)
3 | CC(N)C12CC3CC(CC(O)(C3)C1)C2 (stereo not given) [3-HYDROXYRIMANTADINE] | 6.7 (≈ 34.3 µM) | 4 (≈ 20.5 µM) | 5.4 (≈ 27.6 µM)
4 | NC12CC3CC(CC(C3)C1)C2 [AMANTADINE] | 0.113 (≈ 0.747 µM) | 0.08 (≈ 0.529 µM) | 0.116 (≈ 0.767 µM)
5 | CC(N)C12CC3CC(CC(C3)C1)C2 (stereo not given) [RIMANTADINE] | 0.021 (≈ 0.117 µM) | 0.012 (≈ 0.0669 µM) | 0.0098 (≈ 0.0547 µM)
